{
  "source": "ChEMBL document CHEMBL2331390",
  "about": "“Telomere shortening and cell senescence induced by perylene derivatives in A549 human lung cancer cells” (Bioorg Med Chem, 2013)",
  "key": {"A549 [1]": {"tested_on": "A549", "experiment": "Cytotoxicity against human A549 cells assessed as colony formation at 0.4 uM incubated for 6 days followed by subculturing in compound-free medium measured after 14 days by crystal violet staining method relative to control", "type": "functional", "procedure,_shortened": "(§1)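 A549 cells from the long-term culture (0.4 or 0.8 μM, medium changed every 3 days, replated every 6 days) were collected on the stated day. 2×10^3 cells seeded per 10-cm dish, fed every 4-5 days. Colonies stained with crystal violet after 14 days and counted; expressed as % of control. Controls under 25 colonies excluded. Three independent experiments.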"}, "A549 [2]": {"tested_on": "A549", "experiment": "Binding affinity to human TERT promoter DNA sequence in human A549 cells assessed as inhibition of telomerase-mediated MTS primer extension after 24 hrs by fluorescence-based TRAP assay", "type": "cell-based", "procedure,_shortened": "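A549 cells exposed to compound for 24 h, lysed in CHAPS buffer, protein measured by Bradford. 6 µg lysate protein used as telomerase source in fluorescent TRAP with MTS primer (no G-quadruplex motif), with no phenol-chloroform step. FAM-primer PCR, native PAGE, fluorescence quantified. Mean ± SD of three experiments.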"}, "A549 [3]": {"tested_on": "A549", "experiment": "Binding affinity to human TERT promoter DNA sequence in human A549 cells assessed as telomere restriction fragment length at 0.4 uM after 78 days by TeloTAGGG-based chemiluminescence assay (reference value: 3.4 kb)", "type": "cell-based", "procedure,_shortened": "(§2)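 Genomic DNA from A549 cells kept long-term with 0.4 or 0.8 μM compound (medium changed every 3 days, replated every 6 days). DNA isolated with DNAzol. 2 µg digested with RsaI/HinfI, run on 0.8% agarose, Southern-blotted, hybridized with DIG-labeled telomeric probe, anti-DIG alkaline phosphatase, chemiluminescence. Mean TRF = Σ(ODi)/Σ(ODi/Li).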"}, "A549 [4]": {"tested_on": "A549", "experiment": "Binding affinity to human TERT promoter DNA sequence in human A549 cells assessed as telomere restriction fragment length at 0.8 uM after 6 days by TeloTAGGG-based chemiluminescence assay (reference value: 3.4 kb)", "type": "cell-based", "procedure,_shortened": "as §2"}, "A549 [5]": {"tested_on": "A549", "experiment": "Binding affinity to human TERT promoter DNA sequence in human A549 cells assessed as telomere restriction fragment length at 0.8 uM after 78 days by TeloTAGGG-based chemiluminescence assay (reference value: 3.4 kb)", "type": "cell-based", "procedure,_shortened": "as §2"}, "A549 [6]": {"tested_on": "A549", "experiment": "Binding affinity to human TERT promoter DNA sequence in human A549 cells assessed as decrease in TERT mRNA expression after 24 hrs by semi-quantitative PCR analysis", "type": "cell-based", "procedure,_shortened": "(§3)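 A549 cells (3.0×10^5) grown 24 h in RPMI 1640 + 10% FBS at 37 °C, 5% CO2, then exposed to compound for 24 h. Total RNA by Trizol, reverse transcribed, hTERT amplified with specific primers. Semi-quantitative and real-time SYBR Green PCR (45 cycles), standard-curve method, normalized to GAPDH. Three independent experiments.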"}, "A549 [7]": {"tested_on": "A549", "experiment": "Cytotoxicity against human A549 cells assessed as colony formation at 0.4 uM incubated for 78 days followed by subculturing in compound-free medium measured after 14 days by crystal violet staining method relative to control", "type": "functional", "procedure,_shortened": "as §1"}, "A549 [8]": {"tested_on": "A549", "experiment": "Cytotoxicity against human A549 cells assessed as colony formation at 0.4 uM incubated for 30 days followed by subculturing in compound-free medium measured after 14 days by crystal violet staining method relative to control", "type": "functional", "procedure,_shortened": "as §1"}, "A549 [9]": {"tested_on": "A549", "experiment": "Antiproliferative activity against human A549 cells assessed as decrease in population doubling at 0.8 uM after 78 days relative to control", "type": "functional", "design": "scale not given: the % may be the effect or the level left", "procedure,_shortened": "(§4)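 A549 cells (1.5×10^5) seeded in RPMI 1640 + 10% FBS with 0.4 or 0.8 μM perylene or medium only. Medium changed every 3 days. Every 6 days, at confluence, cells were trypsinized, counted by hemocytometer and replated at 1.5×10^5. Population doublings n = (log Pn − log P0)/log 2, cumulated against time. Three independent experiments.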"}, "A549 [10]": {"tested_on": "A549", "experiment": "Binding affinity to human TERT promoter DNA sequence in human A549 cells assessed as telomere restriction fragment length at 0.8 uM after 30 days by TeloTAGGG-based chemiluminescence assay (reference value: 3.3 kb)", "type": "cell-based", "procedure,_shortened": "as §2"}, "A549 [11]": {"tested_on": "A549", "experiment": "Binding affinity to human TERT promoter DNA sequence in human A549 cells assessed as telomere restriction fragment length at 0.4 uM after 6 days by TeloTAGGG-based chemiluminescence assay (reference value: 3.4 kb)", "type": "cell-based", "procedure,_shortened": "as §2"}, "Homo sapiens [12]": {"organism": "Homo sapiens", "experiment": "Binding affinity to human TERT1 5'-AAGGGGAGGGGCTGGGAGGGCCCGGA-3' DNA assessed as induction of intramoleculsr G-quadruplex formation after 10 hrs by PAGE analysis", "procedure,_shortened": "(§5)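 FAM-labeled G-rich strand (2 µM) and complementary C-rich strand (2 µM) with compound in 10 mM Tris-HCl pH 7.4, 100 mM KCl. Heated to 95 °C for 5 min, slowly cooled to 55 °C, held 10 h, then cooled to 4 °C. Duplex vs G-quadruplex resolved on 16% native PAGE with 50 mM KCl (4 °C, 350 V, 10 h) and fluorescence-imaged.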"}, "Homo sapiens [13]": {"organism": "Homo sapiens", "experiment": "Binding affinity to human telomeric 5'-AGATAGTTAGGGTTAGGGTTAGGGTTAGGGTT-3' DNA assessed as induction of intramoleculsr G-quadruplex formation after 10 hrs by PAGE analysis", "procedure,_shortened": "as §5"}, "Homo sapiens [14]": {"organism": "Homo sapiens", "experiment": "Binding affinity to human TERT2 5'-GGGGGCTGGGCCGGGGACCCGGGAGGGGTCGGGACGGGGCGGGG-3' DNA assessed as induction of intermolecular G-quadruplex formation at 8 to 32 uM after 10 hrs by PAGE analysis", "procedure,_shortened": "as §5"}, "A549 [15]": {"tested_on": "A549", "experiment": "Cytotoxicity against human A549 cells assessed as colony formation at 0.8 uM incubated for 30 days followed by subculturing in compound-free medium measured after 14 days by crystal violet staining method relative to control", "type": "functional", "procedure,_shortened": "as §1"}, "A549 [16]": {"tested_on": "A549", "experiment": "Binding affinity to human TERT promoter DNA sequence in human A549 cells assessed as decrease in TERT mRNA expression at 6 uM after 24 hrs by semi-quantitative PCR analysis relative to control", "type": "cell-based", "design": "scale not given: the % may be the effect or the level left", "procedure,_shortened": "as §3"}, "A549 [17]": {"tested_on": "A549", "experiment": "Cytotoxicity against human A549 cells assessed as reduction in colony formation incubated for 30 days followed by subculturing in compound-free medium measured after 14 days by crystal violet staining method", "type": "functional, cell-based", "procedure,_shortened": "as §1"}, "[18]": {"experiment": "Binding affinity to TSG4 primer DNA (unknown origin) assessed as inhibition of telomerase-mediated extension of primer […] by fluorescence-based TRAP assay", "procedure,_shortened": "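Cell-free TRAP. Compound preincubated with TSG4 primer in telomerase buffer (20 mM Tris-HCl pH 7.4, 1.5 mM MgCl2, 63 mM KCl, 1 mM EGTA, 200 µM dNTPs) at 37 °C for 2 h. Crude telomerase (50 ng) from telomerase-transfected HEK293T added, 30 °C for 30 min. Compound removed by phenol-chloroform, products ethanol-precipitated, PCR with FAM-tagged primer, 8% native PAGE, phosphoimaging. IC50 ± SD from three experiments.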"}, "A549 [19]": {"tested_on": "A549", "experiment": "Binding affinity to human TERT promoter DNA sequence in human A549 cells assessed as telomere restriction fragment length at 0.4 uM after 30 days by TeloTAGGG-based chemiluminescence assay (reference value: 3.3 kb)", "type": "cell-based", "procedure,_shortened": "as §2"}, "A549 [20]": {"tested_on": "A549", "experiment": "Antiproliferative activity against human A549 cells assessed as decrease in population doubling at 0.4 uM after 78 days", "type": "functional, cell-based", "procedure,_shortened": "as §4"}, "A549 [21]": {"tested_on": "A549", "experiment": "Cytotoxicity against human A549 cells assessed as colony formation at 0.8 uM incubated for 6 days followed by subculturing in compound-free medium measured after 14 days by crystal violet staining method relative to control", "type": "functional", "procedure,_shortened": "as §1"}, "A549 [22]": {"tested_on": "A549", "experiment": "Induction of senescence in human A549 cells assessed as increase in beta-galactosidase activity at 0.4 to 0.8 uM incubated for 78 days followed by subculturing on compound-free medium measured after 48 hrs by fluorescence microscopic analysis", "type": "functional, cell-based", "procedure,_shortened": "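A549 cells from the long-term treatment replated and grown 48 h. Fixed in 2% formaldehyde/0.2% glutaraldehyde for 5 min at RT. Stained overnight with 1 mg/ml X-gal in pH 6 citrate/phosphate buffer with 5 mM ferro/ferricyanide, 150 mM NaCl, 2 mM MgCl2. Enlarged blue cells scored by microscopy.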"}, "A549 [23]": {"tested_on": "A549", "experiment": "Cytotoxicity against human A549 cells assessed as colony formation at 0.8 uM incubated for 78 days followed by subculturing in compound-free medium measured after 14 days by crystal violet staining method relative to control", "type": "functional", "procedure,_shortened": "as §1"}, "A549 [24]": {"tested_on": "A549", "experiment": "Antiproliferative activity against human A549 cells assessed as decrease in cell viability at 0.8 uM after 78 days relative to control", "type": "functional, cell-based", "procedure,_shortened": "as §4"}},
  "note": "pIC50: −log10 of the molar value. Active and inactive are the calls of the source. The calls are words filed in the database; no cut-off is given here.",
  "data": [
    {"smiles": "O=C1c2ccc3c4ccc5c6c(ccc(c7ccc(c2c37)C(=O)N1CCN1CCCCC1)c64)C(=O)N(CCN1CCCCC1)C5=O", "values": [
      {"measurement": "Activity", "setting": "A549 [1]", "value": 95, "unit": "%"},
      {"measurement": "Activity", "setting": "A549 [2]", "value": "Dose-dependent effect"},
      {"measurement": "Activity", "setting": "A549 [3]", "value": 3, "unit": "kilobase"},
      {"measurement": "Activity", "setting": "A549 [4]", "value": 3.5, "unit": "kilobase"},
      {"measurement": "Activity", "setting": "A549 [5]", "value": 2.7, "unit": "kilobase"},
      {"measurement": "Activity", "setting": "A549 [6]", "value": "Dose-dependent effect"},
      {"measurement": "Activity", "setting": "A549 [7]", "value": 78, "unit": "%"},
      {"measurement": "Activity", "setting": "A549 [8]", "value": 96, "unit": "%"},
      {"measurement": "Activity", "setting": "A549 [9]", "value": 20, "unit": "%"},
      {"measurement": "Activity", "setting": "A549 [10]", "value": 3.1, "unit": "kilobase"},
      {"measurement": "Activity", "setting": "A549 [11]", "value": 3.6, "unit": "kilobase"},
      {"measurement": "Activity", "setting": "Homo sapiens [12]", "value": "Dose-dependent effect"},
      {"measurement": "Activity", "setting": "Homo sapiens [13]", "value": "Dose-dependent effect"},
      {"measurement": "Activity", "setting": "Homo sapiens [14]", "value": "Active"},
      {"measurement": "Activity", "setting": "A549 [15]", "value": 89, "unit": "%"},
      {"measurement": "Activity", "setting": "A549 [16]", "value": 68, "unit": "%"},
      {"measurement": "Activity", "setting": "A549 [17]", "value": "Dose-dependent effect"},
      {"measurement": "pIC50", "setting": "[18]", "value": 5.85},
      {"measurement": "inhibition", "setting": "[18]", "value": "Dose-dependent effect"},
      {"measurement": "Activity", "setting": "A549 [19]", "value": 3.3, "unit": "kilobase"},
      {"measurement": "Activity", "setting": "A549 [20]", "value": "inactive"},
      {"measurement": "Activity", "setting": "A549 [21]", "value": 93, "unit": "%"},
      {"measurement": "Activity", "setting": "A549 [22]", "value": "inactive"},
      {"measurement": "Activity", "setting": "A549 [23]", "value": 66, "unit": "%"},
      {"measurement": "Activity", "setting": "A549 [24]", "value": "inactive"}
    ]}
  ]
}
